Measured values published in ChEMBL document CHEMBL4014305, “Anti-leishmanial and cytotoxic activities of amino acid-triazole hybrids: Synthesis, biological evaluation, molecular docking and in silico physico-chemical properties” (Bioorg Med Chem Lett, 2017).

Key:
[1] = Selectivity index, ratio of IC50 for human PMA-differentaited THP1 cells to IC50 for promastigote form of Leishmania donovani Dd8; assay type: toxicity; conditions: PMA-differentiated THP1 cells, read-out: Ratio IC50
In short: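 Ratio of IC50 against THP-1 macrophages (normal cells) to IC50 against L. donovani promastigotes.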

Leishmania donovani = assay: Antileishmanial activity against Leishmania donovani Dd8 promastigote forms after 48 hrs by neubauer hemocytometer method; assay type: functional; conditions: for IC50: Dd8, 48 h
In short: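 Promastigotes of L. donovani Dd8 strain exposed 48 h to increasing concentrations of test agent; percent viability scored, IC50 derived.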

THP-1 [2] = assay: Cytotoxicity against human PMA-differentaited THP1 cells after 24 hrs by MTT assay; assay type: cell-based; conditions: THP-1, 24 h
THP-1 [3] = assay: Cytotoxicity against human PMA-differentaited THP1 cells assessed as cell viability at 100 uM after 24 hrs by MTT assay; assay type: cell-based; conditions: thp-1, 24 h

| Compound | selectivity ratio [1] | IC50 (Leishmania donovani) [µM] | IC50 (THP-1 [2]) [µM] | Activity (THP-1 [3]) | Activity (Leishmania donovani) |
| --- | --- | --- | --- | --- | --- |
| N[C@@H](Cc1ccccc1)C(=O)OCc1cn(-c2ccc(Cl)cc2)nn1 | 2.94 | 132 | 389 | – | – |
| O=C(OCc1cn(-c2ccc(F)cc2)nn1)[C@@H]1CCCN1 | 2.54 | 122 | 309 | – | – |
| COc1ccc(-n2cc(COC(=O)[C@@H]3CCCN3)nn2)cc1 | 2.11 | 104 | 218 | – | – |
| N[C@@H](Cc1c[nH]c2ccccc12)C(=O)OCc1cn(-c2ccc(F)cc2)nn1 | 2.32 | 151 | 352 | – | – |
| Cc1ccc(-n2cc(COC(=O)[C@@H](N)Cc3ccccc3)nn2)cc1 | 3.28 | 88.8 | 292 | Non-Toxic | Dose-dependent effect |
| N[C@@H](Cc1ccccc1)C(=O)OCc1cn(-c2ccc([N+](=O)[O-])cc2)nn1 | 1.05 | 171 | 180 | – | – |
| Cc1ccc(-n2cc(COC(=O)[C@@H](N)Cc3c[nH]c4ccccc34)nn2)cc1 | 2.95 | 99.4 | 293 | – | – |
| N[C@@H](Cc1c[nH]c2ccccc12)C(=O)OCc1cn(-c2ccc([N+](=O)[O-])cc2)nn1 | 1.47 | 119 | 174 | – | – |
| COc1ccc(-n2cc(COC(=O)[C@@H](N)Cc3c[nH]c4ccccc34)nn2)cc1 | 2.06 | 94.5 | 195 | Non-Toxic | Dose-dependent effect |
| N[C@@H](Cc1c[nH]c2ccccc12)C(=O)OCc1cn(-c2ccc(Cl)cc2)nn1 | 2.46 | 129 | 317 | – | – |
| N[C@@H](Cc1ccccc1)C(=O)OCc1cn(-c2ccccc2)nn1 | 3.09 | 163 | 504 | – | – |
| O=C(OCc1cn(-c2ccc(Cl)cc2)nn1)[C@@H]1CCCN1 | 2.2 | 157 | 346 | – | – |
| N[C@@H](Cc1ccccc1)C(=O)OCc1cn(-c2ccc(F)cc2)nn1 | 1.48 | 133 | 196 | – | – |
| O=C(OCc1cn(-c2ccccc2)nn1)[C@@H]1CCCN1 | 8.05 | 96.9 | 780 | Non-Toxic | Dose-dependent effect |
| O=C(OCc1cn(-c2ccc([N+](=O)[O-])cc2)nn1)[C@@H]1CCCN1 | 1.82 | 189 | 344 | – | – |
| N[C@@H](Cc1c[nH]c2ccccc12)C(=O)OCc1cn(-c2ccccc2)nn1 | 1.39 | 138 | 191 | – | – |
| CCCCCCCCCCCCCCCCOP(=O)([O-])OCC[N+](C)(C)C [MILTEFOSINE] | 1.99 | 27.1 | 54.1 | – | – |
| COc1ccc(-n2cc(COC(=O)[C@@H](N)Cc3ccccc3)nn2)cc1 | 1.8 | 144 | 260 | – | – |
| Cc1ccc(-n2cc(COC(=O)[C@@H]3CCCN3)nn2)cc1 | 2.4 | 175 | 421 | – | – |
